Source: ChEMBL document CHEMBL1156780, “6-(Het)aryl-7-deazapurine ribonucleosides as novel potent cytostatic agents” (J Med Chem, 2010)

Experiments:
A549 = test: Cytostatic activity against human A549 cells after 5 days by SRB assay; assay type: functional; conditions: A549, 120 h
In short: (§1)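 Cells seeded in RPMI (colon, breast, lung lines), MEM (Du145) or F12K (PC3) with 10% FBS, 37 °C overnight. Day-zero plates fixed with cold 10% TCA. Compounds added as 5-fold serial dilutions for 5 days. Fixed, stained with 0.057% SRB in 1% acetic acid, dye solubilized in 10 mM Tris pH 10.5, A500 read. Growth % corrected for day-0 OD; GIC₅₀ from sigmoidal fit.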

CCRF-CEM = test: Cytotoxicity against human CCRF-CEM cells after 3 days by XTT assay; assay type: functional, cell-based; conditions: 72 h
In short: (§2)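 Cell viability of CCRF-CEM, HL60 and HeLa cells measured by XTT assay after 72 h incubation with compounds. IC₅₀ taken as mean of 2–4 independent experiments.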

[1] = Cytotoxicity against human HeLaS3 cells after 3 days by XTT assay; assay type: functional, cell-based; conditions: HeLa S3, 72 h
[2] = Cytostatic activity against human Hs578 cells after 5 days by SRB assay; assay type: functional; conditions: Hs578, 120 h; in short: as §1
HCT-116 = test: Cytostatic activity against human HCT116 cells after 5 days by SRB assay; assay type: functional; conditions: HCT-116, 120 h; in short: as §1
HL-60 = test: Cytotoxicity against human HL60 cells after 3 days by XTT assay; assay type: functional, cell-based; conditions: HL-60, 72 h; in short: as §2
DU-145 = test: Cytostatic activity against human DU145 cells after 5 days by SRB assay; assay type: functional; conditions: DU-145, 120 h; in short: as §1
HCT-15 = test: Cytotoxicity against human HCT15 cells after 5 days by SRB assay; assay type: functional; conditions: HCT-15, 120 h; in short: as §1
PC-3 = test: Cytotoxicity against human PC3 cells after 5 days by SRB assay; assay type: functional; conditions: PC-3, 120 h; in short: as §1
NCI-H23 = test: Cytotoxicity against human NCI-H23 cells after 5 days by SRB assay; assay type: functional; conditions: NCI-H23, 120 h; in short: as §1
BT-549 = test: Cytotoxicity against human BT549 cells after 5 days by SRB assay; assay type: functional; conditions: BT-549, 120 h; in short: as §1

| Compound | GI50 (A549) [µM] | GI50 (HCT-116) [µM] | GI50 (DU-145) [µM] | IC50 (CCRF-CEM) [µM] | IC50 [1] [µM] | GI50 [2] [µM] | IC50 (HL-60) [µM] | GI50 (HCT-15) [µM] | GI50 (PC-3) [µM] | GI50 (NCI-H23) [µM] | GI50 (BT-549) [µM] |
| --- | --- | --- | --- | --- | --- | --- | --- | --- | --- | --- | --- |
| OC[C@H]1O[C@@H](n2cc(F)c3c(-c4cc[nH]c4)ncnc32)[C@H](O)[C@@H]1O | 0.13 | 0.25 | 0.01 | 0.93 | 8.9 | 0.36 | 1.9 |  |  |  |  |
| OC[C@H]1O[C@@H](n2cc(Cl)c3c(-c4ccsc4)ncnc32)[C@H](O)[C@@H]1O | 0.38 | 0.1 | 0.018 | 1 | 0.34 | 0.11 | 1.6 |  |  |  |  |
| OC[C@H]1O[C@@H](n2ccc3c(Cc4ccccc4)ncnc32)[C@H](O)[C@@H]1O | > 10 | > 10 | > 10 | 3.8 | > 7.5 | > 10 | > 10 |  |  |  |  |
| OC[C@H]1O[C@@H](n2cc(F)c3c(-c4nccs4)ncnc32)[C@H](O)[C@@H]1O | 0.9 | 1.3 | 0.024 | 0.55 | 3.1 | 0.57 | 1 |  |  |  |  |
| OC[C@H]1O[C@@H](n2cc(F)c3c(-c4ccsc4)ncnc32)[C@H](O)[C@@H]1O | 0.38 | 0.14 | 0.066 | 0.56 | 0.21 | 0.81 | 4.9 |  |  |  |  |
| OC[C@H]1O[C@@H](n2ccc3c(-c4c[nH]cn4)ncnc32)[C@H](O)[C@@H]1O | 2.6 | 3.7 | 0.094 | 0.71 | 3.3 | 1.9 |  |  |  |  |  |
| OC[C@H]1O[C@@H](n2ccc3c(-c4ccc(F)cc4)ncnc32)[C@H](O)[C@@H]1O | > 10 | > 10 | 0.73 | 23.2 | 2.9 | 2.5 | 52.7 |  |  |  |  |
| OC[C@H]1O[C@@H](n2ccc3c(-c4ccsc4)ncnc32)[C@H](O)[C@@H]1O | 0.63 | 0.22 | 0.032 | 4 |  | 0.71 | > 40 |  |  |  |  |
| COc1ccc(-c2ncnc3c2ccn3[C@@H]2O[C@H](CO)[C@@H](O)[C@H]2O)cc1 | > 10 | > 10 | 1.3 | 10.9 | > 10 | > 10 | > 10 |  |  |  |  |
| OC[C@H]1O[C@@H](n2ccc3c(-c4nccs4)ncnc32)[C@H](O)[C@@H]1O | 0.41 | 0.48 | 0.019 | 0.39 | 0.13 | 0.29 | 1.2 |  |  |  |  |
| OC[C@H]1O[C@@H](n2ccc3c(-c4ccc[se]4)ncnc32)[C@H](O)[C@@H]1O | 0.23 | 0.34 | 0.028 | 1.5 | 7.4 | 0.29 | 2.8 |  |  |  |  |
| OC[C@H]1O[C@@H](n2cc(F)c3c(-c4ccccc4)ncnc32)[C@H](O)[C@@H]1O | > 10 | > 10 | 0.58 | 3.1 | 2.6 | > 10 | > 40 |  |  |  |  |
| OC[C@H]1O[C@@H](n2cc(F)c3c(-c4ccc[nH]4)ncnc32)[C@H](O)[C@@H]1O | 0.19 | 0.45 | 0.009 | 0.41 | 0.23 | 0.31 | 3.3 |  |  |  |  |
| OC[C@H]1O[C@@H](n2ccc3c(-c4ccccc4)ncnc32)[C@H](O)[C@@H]1O | > 10 | > 10 | 1.1 | 4 | > 40 | > 10 |  |  |  |  |  |
| Nc1nc(Cl)nc2c1ncn2[C@@H]1O[C@H](CO)[C@@H](O)[C@@H]1F [CLOFARABINE] |  |  |  |  |  |  |  | 0.18 | 0.063 | 0.04 | 0.065 |

The next lines start with results.

| GI50 (A549) [µM] | GI50 (HCT-116) [µM] | GI50 (DU-145) [µM] | Compound | IC50 (CCRF-CEM) [µM] | IC50 [1] [µM] | GI50 [2] [µM] | IC50 (HL-60) [µM] | GI50 (HCT-15) [µM] | GI50 (PC-3) [µM] | GI50 (NCI-H23) [µM] | GI50 (BT-549) [µM] |
| --- | --- | --- | --- | --- | --- | --- | --- | --- | --- | --- | --- |
| 2.5 | 1.4 | 0.14 | OC[C@H]1O[C@@H](n2cc(Cl)c3c(-c4ccccc4)ncnc32)[C@H](O)[C@@H]1O | 0.91 | 0.42 | > 10 | 1.2 |  |  |  |  |
| 0.11 | 0.039 | 0.005 | OC[C@H]1O[C@@H](n2cc(F)c3c(-c4ccco4)ncnc32)[C@H](O)[C@@H]1O | 1.4 | 8 | 0.18 | 1.2 | 0.057 | 0.075 | 4.3 | 0.11 |
| > 10 | > 10 | 0.89 | OC[C@H]1O[C@@H](n2cc(F)c3c(-c4c[nH]cn4)ncnc32)[C@H](O)[C@@H]1O | 1.8 | 12.2 | 2.1 |  |  |  |  |  |
| 0.06 | 0.018 | 0.005 | OC[C@H]1O[C@@H](n2cc(F)c3c(-c4ccoc4)ncnc32)[C@H](O)[C@@H]1O | 1 | 0.17 | 0.18 | 2 |  |  |  |  |
| 4.9 | > 10 | 0.39 | OC[C@H]1O[C@@H](n2ccc3c(-c4ccccn4)ncnc32)[C@H](O)[C@@H]1O | 1.5 |  | > 10 | > 40 |  |  |  |  |
| 1.1 | 2 | 0.054 | OC[C@H]1O[C@@H](n2cc(Cl)c3c(-c4ccoc4)ncnc32)[C@H](O)[C@@H]1O | 1.1 | 2.7 | 1.6 | 2.5 |  |  |  |  |
| > 10 | > 10 | 0.63 | OC[C@H]1O[C@@H](n2ccc3c(-c4ccc[nH]4)ncnc32)[C@H](O)[C@@H]1O | 10 |  | 1.3 |  |  |  |  |  |
| 3.3 | 7.3 | 0.41 | OC[C@H]1O[C@@H](n2ccc3c(-c4ccn[nH]4)ncnc32)[C@H](O)[C@@H]1O | 0.91 | 1.1 | 3.9 | 10.1 |  |  |  |  |
| 0.25 | 0.45 | 0.03 | OCc1ncnc2c1ccn2[C@@H]1O[C@H](CO)[C@@H](O)[C@H]1O | 0.45 | 0.35 | 0.053 | 2.2 |  |  |  |  |
| > 10 | > 10 | > 10 | OC[C@H]1O[C@@H](n2ccc3c(-c4cccnc4)ncnc32)[C@H](O)[C@@H]1O | > 10 | > 10 | > 10 | > 10 |  |  |  |  |
| 6.2 | 5.7 | 0.075 | OC[C@H]1O[C@@H](n2ccc3c(-c4cn[nH]c4)ncnc32)[C@H](O)[C@@H]1O | 1 | 4.1 | 3.1 |  |  |  |  |  |
| 0.36 | 0.5 | 0.03 | OC[C@H]1O[C@@H](n2ccc3c(-c4cc[nH]c4)ncnc32)[C@H](O)[C@@H]1O | 0.28 | 0.26 | 0.44 | 1.2 |  |  |  |  |
| 4.4 | 2.6 | 1.2 | CCc1ncnc2c1ccn2[C@@H]1O[C@H](CO)[C@@H](O)[C@H]1O | 1.25 | 3.6 | 4.7 | 5.6 |  |  |  |  |
| 0.38 | 0.27 | 0.013 | OC[C@H]1O[C@@H](n2cc(Cl)c3c(-c4cccs4)ncnc32)[C@H](O)[C@@H]1O | 2.7 | 28.2 | 1.6 | 5.5 |  |  |  |  |
